# Measured values pooled from the literature.
# Protocols differ between the studies behind these lines.
# Target: Mitogen-activated protein kinase kinase kinase 2 (MAP3K2, Homo sapiens, UniProt Q9Y2U5)
# One construct used (Q9Y2U5 1-619): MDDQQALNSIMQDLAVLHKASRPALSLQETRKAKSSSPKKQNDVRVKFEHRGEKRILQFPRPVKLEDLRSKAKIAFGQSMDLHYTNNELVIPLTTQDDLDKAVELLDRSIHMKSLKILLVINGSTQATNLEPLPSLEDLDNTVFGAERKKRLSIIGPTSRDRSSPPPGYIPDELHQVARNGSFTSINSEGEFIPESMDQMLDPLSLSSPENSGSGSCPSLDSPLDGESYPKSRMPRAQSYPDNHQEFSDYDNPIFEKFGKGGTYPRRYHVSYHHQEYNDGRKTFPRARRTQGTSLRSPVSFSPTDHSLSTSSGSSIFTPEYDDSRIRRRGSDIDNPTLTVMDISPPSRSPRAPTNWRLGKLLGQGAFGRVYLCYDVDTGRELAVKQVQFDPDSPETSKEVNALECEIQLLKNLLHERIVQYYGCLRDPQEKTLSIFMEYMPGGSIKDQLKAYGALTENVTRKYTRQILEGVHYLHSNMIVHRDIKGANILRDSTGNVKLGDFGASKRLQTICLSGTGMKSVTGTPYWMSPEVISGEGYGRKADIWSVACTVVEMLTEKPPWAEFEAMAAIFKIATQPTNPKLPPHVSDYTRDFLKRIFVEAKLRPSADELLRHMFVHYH
Compound,test,test system,conditions,endpoint,result
Cc1cc(C)c(-n2ccn3nc(-c4cccnc4)cc23)cc1NC(=O)c1cc(C#N)cc(S(F)(F)(F)(F)F)c1,"cell-free assay, competition with immobilised ligand",,0.1 µM,remaining binding,86.4%
N#CCCc1ccc2c(c1)-c1[nH]c3ccc([N+](=O)[O-])cc3c1CC(=O)N2,cell-free assay,,0.5 µM,remaining signal,61.5%
CS(=O)(=O)N1CCCC(NC(=O)[C@H](CCC2CCCCC2)NC(=O)c2ccc(CNc3ncnc4c3nnn4-c3ccccc3)cc2)C1 (some centres unmarked),"cell-free assay, competition with immobilised ligand",,0.1 µM,remaining binding,100%
Cc1cc(NC(=O)c2cccc3cc(-c4cccc5[nH]nc(N)c45)ccc23)ccc1F,"enzyme activity, inhibitor",,0.1 µM,activity vs control,100%
CN1CC(Oc2cnc(C#N)cc2-c2ccn3nc(NC(=O)C4CC4)cc3c2)C1,"enzyme activity, inhibitor",,1 µM,inhibition,0%
Cc1ccc(C(=O)NCc2ccsc2)cc1C#Cc1cn(C(C)C)c2ncnc(N)c12,"enzyme activity, inhibitor",,1 µM,activity vs control,61%
Cc1c(C(=O)O)cc(-c2ccc(C3CCNCC3)cc2)c2ccc(-c3ccc(C(F)(F)F)cc3)cc12,"binding, competition with immobilised ligand",,1 µM,remaining binding,100%
Nc1ncnc2occ(-c3ccc(NC(=O)Nc4cc(C(F)(F)F)ccc4F)cc3)c12,"cell-free assay, inhibitor",,20 µM,remaining signal,1.4%
CCN(CC)CCNC(=O)c1c(C)[nH]c(/C=C2\C(=O)Nc3ccc(F)cc32)c1C,cell-free assay,,0.5 µM,remaining signal,51.9%
CC(C)(C)c1nc2c(s1)c1nc(N)ncc1c1ccc(NS(=O)(=O)c3c(F)cccc3F)c(F)c12,"enzyme activity, inhibitor, radiometric",,1 µM,remaining activity,83%
Cc1sc(C(=O)NC2COC2)cc1-n1cc(NC(=O)Nc2c(F)cccc2Cl)cn1,"enzyme activity, inhibitor",,10 µM,remaining activity,88.1%
CCN1CCN(Cc2ccc(NC(=O)c3ccc(C)c(/C=C/c4cnc5[nH]ccc5c4OC)c3)cc2C(F)(F)F)CC1,"target engagement in cells, inhibitor, chemoproteomics",A-375,0.5 µM,inhibition,-0.738%
CN([C@@H]1CCc2c(CC(=O)O)c3ccccc3n2C1)S(=O)(=O)c1ccc(F)cc1,"cell-free assay, competition with immobilised ligand",,1 µM,remaining binding,100%
O=C(Nc1cnn(-c2csc(C(=O)NC3COC3)c2)c1)Nc1c(F)cccc1Cl,"enzyme activity, inhibitor",,5 µM,remaining activity,80.1%
